Assay results reported in ChEMBL document CHEMBL1134510, “Adenosine analogues as selective inhibitors of glyceraldehyde-3-phosphate dehydrogenase of Trypanosomatidae via structure-based drug design” (J Med Chem, 2001).

Legend:
[1] = Inhibitory activity against Leishmania mexicana GAPDH; Inactive at 50 uM
[2] = biological target: Glyceraldehyde-3-phosphate dehydrogenase, glycosomal (Leishmania mexicana, UniProt Q27890); assay: Inhibitory activity against Leishmania mexicana GAPDH
How it was run: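 Spectrophotometric GAPDH assay at 23 °C in 0.10 M triethanolamine/HCl pH 7.5, read as NADH formation at 340 nm. Final: 5.0 mM MgSO4, 1.0 mM EDTA, 12.8 mM KH2PO4, 1.0 mM DTT, 1.0 mM NaN3, 0.45 mM NAD+, 1.87 mM fresh glyceraldehyde-3-phosphate, 5% DMSO-d6. Started with enzyme. Initial rates 0–2 min as % of control. IC50 from ≥5 concentrations (≤50 µM) or extrapolated from ≥3.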

Trypanosoma brucei = assay: Effective concentration required to block the growth of bloodstream Trypanosoma brucei; assay type: functional; details: read-out: ED50 (the source's name)
How it was run: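 Bloodstream-form strain 427 trypomastigotes are grown in HMI-9 with 10% FBS at 37 °C, 5% CO₂. Triplicate wells are seeded at 5 × 10³ parasites per well with serially diluted drug. Growth is read with Alamar Blue at 48 h. Assays were run twice.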

[3] = In vitro inhibition of rabbit muscle GAPDH.; design: species or system Oryctolagus cuniculus
How it was run: (§1)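 Spectrophotometric assay at 23 °C in 0.10 M triethanolamine/HCl, pH 7.5. Enzyme starts the reaction and inhibitors are in 5% DMSO-d₆. Initial rates over 0–2 min are compared with control. IC50 comes from ≥5 concentrations, or is extrapolated from ≥3 concentrations when above 50 µM.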

[4] = In vitro inhibition of Trypanosoma cruzi GAPDH.; how it was run: as §1
[5] = In vitro inhibition of Trypanosoma brucei GAPDH.; how it was run: as §1
Trypanosoma cruzi = assay: Effective concentration required to inhibit the growth of mammalian stage of Trypanosoma cruzi grown in murine 3T3 fibroblasts; assay type: functional; details: read-out: ED50 (the source's name)
How it was run: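 Tulahuen strain stably carrying E. coli lacZ. Mammalian stages are cocultured with mouse 3T3 fibroblasts in RPMI 1640 with 10% FBS at 37 °C, 5% CO₂. Intracellular growth is followed by a colorimetric β-galactosidase read-out. Assays were run twice.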

NIH3T3 = assay: Effective concentration required to inhibit the growth of murine 3T3 fibroblasts; assay type: functional; details: Mus musculus, read-out: ED50 (the source's name)

Glyceraldehyde-3-phosphate dehydrogenase, glycosomal, sequence (Q27890 whole entry, looked up): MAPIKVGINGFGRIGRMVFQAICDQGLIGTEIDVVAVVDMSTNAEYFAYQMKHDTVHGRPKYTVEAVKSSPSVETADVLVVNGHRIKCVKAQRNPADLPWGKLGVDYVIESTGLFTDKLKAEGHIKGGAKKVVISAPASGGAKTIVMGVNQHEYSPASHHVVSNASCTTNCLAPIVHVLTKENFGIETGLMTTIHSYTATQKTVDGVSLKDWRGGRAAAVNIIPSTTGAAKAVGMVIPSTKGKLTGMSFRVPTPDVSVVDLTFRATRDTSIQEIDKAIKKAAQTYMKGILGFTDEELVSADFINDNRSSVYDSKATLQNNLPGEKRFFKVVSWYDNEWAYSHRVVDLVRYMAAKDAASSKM

Row | Structure (SMILES) | IC50 [1] | IC50 [2] | EC50 (Trypanosoma brucei) | IC50 [3] | IC50 [4] | IC50 [5] | EC50 (Trypanosoma cruzi) | EC50 (NIH3T3)
1 | COc1cccc(C(=O)N[C@@H]2[C@H](O)[C@@H](CO)O[C@H]2n2cnc3c(NCc4c(OC)ccc5ccccc45)ncnc32)c1 | Not Active | – | – | – | – | – | – | –
2 | COc1cc(OC)cc(C(=O)N[C@@H]2C(Cn3cnc4c(NCc5cccc(C)c5)ncnc43)OC(CO)[C@@H]2O)c1 (stereo partly specified) | – | 25 µM | – | – | – | – | – | –
3 | O=C(N[C@@H]1[C@H](O)[C@@H](CO)O[C@H]1n1cnc2c(NCc3cc(O)cc4ccccc34)ncnc21)c1cccc(Cl)c1 | – | 4 µM | 16 µM | > 50 µM | 12 µM | 25 µM | 30 µM | > 50 µM
4 | COc1cc(OC)cc(C(=O)N[C@@H]2C(Cn3cnc4c(N)ncnc43)OC(CNC(=O)C(c3ccccc3)c3ccccc3)[C@@H]2O)c1 (stereo partly specified) | – | 60 µM | – | – | – | – | – | –
5 | COc1ccc(C(=O)N[C@@H]2[C@H](O)[C@@H](CO)O[C@H]2n2cnc3c(NCc4cccc5ccccc45)ncnc32)cc1 | – | 100 µM | – | – | – | – | – | –
6 | COc1cccc(C(=O)N[C@@H]2[C@H](O)[C@@H](CO)O[C@H]2n2cnc3c(NCc4cc(OC)cc5ccccc45)ncnc32)c1 | – | 3 µM | 31 µM | > 50 µM | 12 µM | 12 µM | 20 µM | > 50 µM
7 | COc1cc(OC)cc(C(=O)N[C@@H]2C(Cn3cnc4c(NCc5ccccc5Sc5ccccc5CO)ncnc43)OC(CO)[C@@H]2O)c1 (stereo partly specified) | – | 75 µM | – | – | – | – | – | –
8 | COc1cc(OC)cc(C(=O)N[C@@H]2C(Cn3cnc4c(NC(c5ccccc5)c5ccccc5)ncnc43)OC(CO)[C@@H]2O)c1 (stereo partly specified) | – | 55 µM | – | – | – | – | – | –
9 | COc1cc(OC)cc(C(=O)N[C@@H]2C(Cn3cnc4c(NCc5ccccc5)ncnc43)OC(CO)[C@@H]2O)c1 (stereo partly specified) | – | 20 µM | – | – | – | – | – | –
10 | CC(=O)Oc1ccccc1C(=O)N[C@@H]1[C@H](O)[C@@H](CO)O[C@H]1n1cnc2c(NCc3cccc4ccccc34)ncnc21 | Not Active | – | – | – | – | – | – | –
11 | Nc1ncnc2c1ncn2C1O[C@H](CNC(=O)CC2CCCCC2)[C@@H](O)[C@H]1O (stereo partly specified) | – | 250 µM | – | – | – | – | – | –
12 | COc1ccccc1C(=O)N[C@@H]1[C@H](O)[C@@H](CO)O[C@H]1n1cnc2c(NCc3cccc4ccccc34)ncnc21 | Not Active | – | – | – | – | – | – | –
13 | O=C(N[C@@H]1[C@H](O)[C@@H](CO)O[C@H]1n1cnc2c(NCc3cccc4ccccc34)ncnc21)c1ccc(O)cc1 | – | 80 µM | – | – | – | – | – | –
14 | O=C(N[C@@H]1[C@H](O)[C@@H](CO)O[C@H]1n1cnc2c(NCc3cccc4ccccc34)ncnc21)c1cccc(O)c1 | – | 25 µM | – | – | – | – | – | –
15 | COc1cc(OC)cc(C(=O)N[C@@H]2[C@H](O)[C@@H](CO)O[C@H]2n2cnc3c(NCc4cc(OC)cc5ccccc45)ncnc32)c1 | – | 2 µM | 35 µM | > 50 µM | 7 µM | 5 µM | 35 µM | > 50 µM
16 | O=C(N[C@@H]1[C@H](O)[C@@H](CO)O[C@H]1n1cnc2c(NCc3cccc4ccccc34)ncnc21)c1cc(Cl)cc(Cl)c1 | – | 12 µM | 5 µM | > 50 µM | 75 µM | 100 µM | 7 µM | 35 µM
17 | COc1cccc(C(=O)N[C@@H]2[C@H](O)[C@@H](CO)O[C@H]2n2cnc3c(NCc4cccc5ccccc45)ncnc32)c1O | Not Active | – | – | – | – | – | – | –
18 | O=C(N[C@@H]1[C@H](O)[C@@H](CO)O[C@H]1n1cnc2c(NCc3cc(O)cc4ccccc34)ncnc21)c1cc(Cl)cc(Cl)c1 | – | 25 µM | 12 µM | > 50 µM | 40 µM | 55 µM | 41 µM | 43 µM
19 | CC(=O)Oc1ccc(C(=O)N[C@@H]2[C@H](O)[C@@H](CO)O[C@H]2n2cnc3c(NCc4cccc5ccccc45)ncnc32)cc1OC(C)=O | – | 25 µM | – | – | – | – | – | –
20 | COc1cccc(C(=O)N[C@@H]2[C@H](O)[C@@H](CO)O[C@H]2n2cnc3c(NCc4cc(O)cc5ccccc45)ncnc32)c1 | – | 6 µM | 35 µM | > 50 µM | 12 µM | 25 µM | > 50 µM | > 50 µM
21 | CC(=O)Oc1ccc(C(=O)N[C@@H]2[C@H](O)[C@@H](CO)O[C@H]2n2cnc3c(NCc4cccc5ccccc45)ncnc32)cc1 | – | 100 µM | – | – | – | – | – | –
22 | COc1cc(C(=O)N[C@@H]2[C@H](O)[C@@H](CO)O[C@H]2n2cnc3c(NCc4cccc5ccccc45)ncnc32)ccc1OC(C)=O | – | 10 µM | – | – | – | – | – | –
23 | COc1cccc(C(=O)N[C@@H]2[C@H](O)[C@@H](CO)O[C@H]2n2cnc3c(NCc4ccc(OC)c5ccccc45)ncnc32)c1 | – | 6 µM | 10 µM | > 50 µM | 50 µM | 26 µM | 12 µM | 50 µM

Row | Structure (SMILES) | IC50 [1] | IC50 [2] | EC50 (Trypanosoma brucei) | IC50 [3] | IC50 [4] | IC50 [5] | EC50 (Trypanosoma cruzi) | EC50 (NIH3T3)
24 | O=C(Cn1ccnc1[N+](=O)[O-])NCc1ccccc1 [BENZNIDAZOLE] | – | – | – | > 50 µM | – | – | 0.5 µM | > 50 µM
25 | COc1cc(C(=O)N[C@@H]2[C@H](O)[C@@H](CO)O[C@H]2n2cnc3c(NCc4cccc5ccccc45)ncnc32)ccc1O | – | 10 µM | – | – | – | – | – | –
26 | CC(=O)Oc1cccc(C(=O)N[C@@H]2[C@H](O)[C@@H](CO)O[C@H]2n2cnc3c(NCc4cccc5ccccc45)ncnc32)c1 | – | 50 µM | – | – | – | – | – | –
27 | COc1cc(CNc2ncnc3c2ncn3[C@@H]2O[C@H](CO)[C@@H](O)[C@H]2NC(=O)c2cc(Cl)cc(Cl)c2)c2ccccc2c1 | – | 25 µM | 16 µM | > 50 µM | 40 µM | 45 µM | 16 µM | 32 µM
28 | COc1cc(OC)cc(C(=O)N[C@@H]2C(Cn3cnc4c(Nc5ccc6ccccc6c5)ncnc43)OC(CO)[C@@H]2O)c1 (stereo partly specified) | – | 60 µM | – | – | – | – | – | –
29 | COc1cc(OC)cc(C(=O)N[C@@H]2C(Cn3cnc4c(NC5CCCc6ccccc65)ncnc43)OC(CO)[C@@H]2O)c1 (stereo partly specified) | – | 75 µM | – | – | – | – | – | –
30 | COc1cccc(C(=O)N[C@@H]2[C@H](O)[C@@H](CO)O[C@H]2n2cnc3c(NCc4cccc5ccccc45)ncnc32)c1OC(C)=O | Not Active | – | – | – | – | – | – | –
31 | COc1cc(OC)cc(C(=O)N[C@@H]2[C@H](O)[C@@H](CO)O[C@H]2n2cnc3c(NCc4cc(O)cc5ccccc45)ncnc32)c1 | – | 2 µM | 38 µM | > 50 µM | 10 µM | 8 µM | > 50 µM | > 50 µM
32 | O=C(N[C@@H]1[C@H](O)[C@@H](CO)O[C@H]1n1cnc2c(NCc3cccc4ccccc34)ncnc21)c1cc(O)cc(O)c1 | – | 5 µM | 50 µM | > 50 µM | 14 µM | 26 µM | > 50 µM | > 50 µM
33 | COc1ccc(C(=O)N[C@@H]2[C@H](O)[C@@H](CO)O[C@H]2n2cnc3c(NCc4cccc5ccccc45)ncnc32)cc1OC | – | 4 µM | 36 µM | > 50 µM | 7 µM | 47 µM | 22 µM | > 55 µM
34 | CN(C)c1cccc(C(=O)N[C@@H]2[C@H](O)[C@@H](CO)O[C@H]2n2cnc3c(NCc4cccc5ccccc45)ncnc32)c1 | – | 25 µM | – | – | – | – | – | –
35 | COc1ccc(C(=O)N[C@@H]2[C@H](O)[C@@H](CO)O[C@H]2n2cnc3c(NCc4cccc5ccccc45)ncnc32)cc1OC(C)=O | – | 78 µM | – | – | – | – | – | –
36 | COc1ccc(C(=O)N[C@@H]2[C@H](O)[C@@H](CO)O[C@H]2n2cnc3c(NCc4cccc5ccccc45)ncnc32)cc1O | – | 37 µM | – | – | – | – | – | –
37 | O=C(N[C@@H]1[C@H](O)[C@@H](CO)O[C@H]1n1cnc2c(NCc3cccc4ccccc34)ncnc21)c1cccc(Cl)c1 | – | 6 µM | – | – | – | – | – | –
38 | O=C(N[C@@H]1[C@H](O)[C@@H](CO)O[C@H]1n1cnc2c(NCc3cccc4ccccc34)ncnc21)c1ccc(O)c(O)c1 | – | 18 µM | – | – | – | – | – | –
39 | O=C(N[C@@H]1[C@H](O)[C@@H](CO)O[C@H]1n1cnc2c(NCc3cccc4ccccc34)ncnc21)c1ccc(Cl)cc1 | – | 100 µM | – | – | – | – | – | –
40 | COc1cccc(C(=O)N[C@@H]2[C@H](O)[C@@H](CO)O[C@H]2n2cnc3c(NCc4cccc5ccccc45)ncnc32)c1 | – | 6 µM | 18 µM | > 50 µM | 12 µM | 25 µM | 10 µM | 40 µM
41 | COc1cc(OC)cc(C(=O)N[C@@H]2C(Cn3cnc4c(NCc5ccccc5C)ncnc43)OC(CO)[C@@H]2O)c1 (stereo partly specified) | – | 25 µM | – | – | – | – | – | –
42 | CC(=O)Oc1cc(OC(C)=O)cc(C(=O)N[C@@H]2[C@H](O)[C@@H](CO)O[C@H]2n2cnc3c(NCc4cccc5ccccc45)ncnc32)c1 | – | 10 µM | > 50 µM | > 50 µM | 12 µM | 14 µM | > 50 µM | > 50 µM
43 | COc1cc(OC)cc(C(=O)N[C@@H]2C(Cn3cnc4c(N)ncnc43)OC(CNC(=O)CC3CCCCC3)[C@@H]2O)c1 (stereo partly specified) | – | 100 µM | – | – | – | – | – | –
44 | COc1cc(OC)cc(C(=O)N[C@@H]2[C@H](O)[C@@H](CO)O[C@H]2n2cnc3c(NCc4cccc5ccccc45)ncnc32)c1 | – | 2 µM | 17 µM | > 50 µM | 7 µM | 7 µM | 8 µM | 40 µM
45 | Nc1ncnc2c1ncn2C1O[C@H](CNC(=O)C(c2ccccc2)c2ccccc2)[C@@H](O)[C@H]1O (stereo partly specified) | – | 250 µM | – | – | – | – | – | –
